Test results from ChEMBL document CHEMBL4610026, “Design, synthesis and evaluation of protein disulfide isomerase inhibitors with nitric oxide releasing activity” (Bioorg Med Chem Lett, 2020).
Calls of active or inactive are those of the source. The rule behind the calls is not given here.

What was measured:
[1] = system: SH-SY5Y; test: Antiproliferative activity against human SH-SY5Y cells assessed as cell growth inhibition at 5 uM by CCK-8 assay; assay type: functional, cell-based
[2] = system: HeLa; test: Antiproliferative activity against human HeLa cells assessed as cell growth inhibition at 5 uM by CCK-8 assay; assay type: functional, cell-based
[3] = biological target: T1, Protein disulfide-isomerase (Bos taurus) (UniProt P05307); details: 0.1 to 50 uM
T1 sequence (whole entry): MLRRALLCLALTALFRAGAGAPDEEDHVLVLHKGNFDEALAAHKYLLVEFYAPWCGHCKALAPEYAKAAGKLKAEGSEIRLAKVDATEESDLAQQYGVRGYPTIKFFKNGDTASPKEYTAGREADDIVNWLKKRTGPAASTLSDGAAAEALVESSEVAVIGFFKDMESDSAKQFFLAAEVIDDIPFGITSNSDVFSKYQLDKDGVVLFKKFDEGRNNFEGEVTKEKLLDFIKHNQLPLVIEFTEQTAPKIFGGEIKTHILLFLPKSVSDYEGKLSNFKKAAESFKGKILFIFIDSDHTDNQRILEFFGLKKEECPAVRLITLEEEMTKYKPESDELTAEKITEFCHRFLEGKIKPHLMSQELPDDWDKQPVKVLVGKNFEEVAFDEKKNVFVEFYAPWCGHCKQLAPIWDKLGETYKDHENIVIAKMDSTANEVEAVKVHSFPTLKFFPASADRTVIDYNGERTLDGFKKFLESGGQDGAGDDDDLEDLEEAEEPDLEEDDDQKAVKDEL

[4] = biological target: T1, Protein disulfide-isomerase (Bos taurus); test: Inhibition of bovine liver PDI at 50 uM preincubated for 30 mins followed by insulin addition for 1 hr by insulin-aggregation assay relative to control
[5] = species: Homo sapiens; test: Nitrosylation activity at recombinant PDI (unknown origin) assessed as generation of s-nitrosylated PDI at 50 uM measured after 30 mins in presence of dithiothreitol by biotin switch assay based Western blot analysis
Outline: (§1)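 Biotin-switch detection of S-nitrosylated PDI: 400 ng purified recombinant PDI exposed to NO donor (1, 50, 300 or 600 μM) for 30 min, or left untreated.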

[6] = species: Homo sapiens; test: Nitrosylation activity at recombinant PDI (unknown origin) assessed as generation of S-nitrosylated PDI at 50 uM measured after 30 mins by biotin switch assay based Western blot analysis; outline: as §1
[7] = system: SH-SY5Y; test: Antiproliferative activity against human SH-SY5Y cells assessed as cell growth inhibition at 600 uM by CCK-8 assay relative to control; assay type: functional; details: read-out: GI
[8] = system: HeLa; test: Antiproliferative activity against human HeLa cells assessed as cell growth inhibition at 600 uM by CCK-8 assay relative to control; assay type: functional; details: read-out: GI
[9] = system: HeLa; test: Antiproliferative activity against human HeLa cells assessed as cell growth inhibition by CCK-8 assay; assay type: functional, cell-based
[10] = system: HEK-293T; test: Cytotoxicity against human HEK293T cells assessed as cell growth inhibition; assay type: cell-based
[11] = system: SH-SY5Y; test: Antiproliferative activity against human SH-SY5Y cells assessed as cell growth inhibition by CCK-8 assay; assay type: functional, cell-based
[12] = biological target: T1, Protein disulfide-isomerase (Bos taurus); test: Inhibition of bovine liver PDI preincubated for 30 mins followed by insulin addition for 1 hr by insulin-aggregation assay
[13] = species: Homo sapiens; test: Nitrosylation activity at recombinant PDI (unknown origin) assessed as generation of S-nitrosylated PDI at 600 uM measured after 30 mins in presence of dithiothreitol by biotin switch assay based Western blot analysis; outline: as §1
[14] = species: Homo sapiens; test: Nitrosylation activity at recombinant PDI (unknown origin) assessed as generation of S-nitrosylated PDI at 600 uM measured after 30 mins by biotin-switch assay based Western blot analysis; outline: as §1

inhibition [3]	inhibition [4]	Activity [5]	Activity [6]	inhibition [12]	Activity [13]	Activity [14]	Compound	growth inhibition (GI) [1]	growth inhibition (GI) [2]	inhibition of growth at 600 µM [7]	inhibition of growth at 600 µM [8]	growth inhibition (GI) [9]	Activity [10]	growth inhibition (GI) [11]
Active	–	–	–	–	–	–	C#CCOC(=O)C1(C)c2[nH]c3ccccc3c2CCN1C(=O)CCl (stereo not given)	Active	Active	–	–	–	–	–
–	inactive	inactive	Active	–	–	–	N[C@@H](CCC(=O)N[C@@H](CSN=O)C(=O)NCC(=O)O)C(=O)O [S-NITROSOGLUTATHIONE]	–	–	40%	40%	Active	Non-Toxic	Active
–	50%	–	–	Dose-dependent effect	inactive	Active	C#CCOC(=O)C1(C)c2[nH]c3ccccc3c2CCN1C(=O)CN(N=O)c1ccccc1 (stereo not given)	–	–	40%	40%	Dose-dependent effect	Non-Toxic	Dose-dependent effect
